The text below walks through data of ChEMBL document CHEMBL1138782, “Toward a novel metal-based chemotherapy against tropical diseases. 7. Synthesis and in vitro antimalarial activity of new gold-chloroquine complexes” (J Med Chem, 2004).

SMILES strings stand for the structures.

For this assay, the system named is Cell line. Kind of assay: Parasitaemia for Plasmodium falciparum in human erythrocytes after 3 hrs incubation with 100 uM compound. It counts as functional. In outline: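 Uninfected RBCs preincubated 3 h at 37 °C with 100 µM compound, washed in RPMI medium, then placed 6 h with RBCs carrying 44–48 h schizonts of synchronized K1 culture (plasmagel and sorbitol synchronization); reinvasion read as resulting parasitemia (%).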

As to `CCN(CC)CCCC(C)Nc1ccnc2cc(Cl)ccc12.O=P(O)(O)O.O=P(O)(O)O` (stereo unspecified) [CHLOROQUINE PHOSPHATE], the Parasitemia was found to be 5.67%.
